Results reported in ChEMBL document CHEMBL4715734, “Discovery of the Potent and Selective M1 PAM-Agonist N-[(3R,4S)-3-Hydroxytetrahydro-2H-pyran-4-yl]-5-methyl-4-[4-(1,3-thiazol-4-yl)benzyl]pyridine-2-carboxamide (PF-06767832): Evaluation of Efficacy and Cholinergic Side Effects” (J Med Chem, 2016).
In brackets after ≈: the same amount, converted by molar mass.

How the values were obtained:
[1] = fCmax in dog at 45 mg/kg, po using spray-dried dispersion formulation; assay type: ADME, organism-based, Canis lupus familiaris; conditions: in vivo
[2] = Unbound brain concentration in CD-1 mouse at 3.2 mg/kg, sc measured after 2 hrs by LC-MS/MS analysis; assay type: ADME, organism-based; conditions: in vivo
[3] = target: T1, Muscarinic acetylcholine receptor M1 (Rattus norvegicus) (UniProt P08482); test: Agonist activity at muscarinic M1 receptor in Sprague-Dawley rat hippocampal slice assessed as increase in CA1 spiked rates by electrophysiological analysis; conditions: filed as agonist
T1 sequence (whole entry): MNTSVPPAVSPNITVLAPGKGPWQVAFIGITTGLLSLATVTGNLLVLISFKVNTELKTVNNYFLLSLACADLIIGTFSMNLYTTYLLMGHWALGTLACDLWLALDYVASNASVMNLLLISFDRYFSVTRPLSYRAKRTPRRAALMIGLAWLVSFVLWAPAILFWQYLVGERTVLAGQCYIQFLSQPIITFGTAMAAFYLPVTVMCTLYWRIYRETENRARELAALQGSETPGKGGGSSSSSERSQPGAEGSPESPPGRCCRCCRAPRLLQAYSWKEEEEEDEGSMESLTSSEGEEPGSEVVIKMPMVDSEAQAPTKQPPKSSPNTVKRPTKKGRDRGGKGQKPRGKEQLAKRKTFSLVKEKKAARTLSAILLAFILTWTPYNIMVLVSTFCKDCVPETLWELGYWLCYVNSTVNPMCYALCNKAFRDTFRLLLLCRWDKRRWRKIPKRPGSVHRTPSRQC

[4] = target: T2, Muscarinic acetylcholine receptor M2 (Homo sapiens, UniProt P08172); test: Positive allosteric modulation of muscarinic M2 receptor (unknown origin) assessed as increase in ACh-induced displacement of [3H]-NMS from M2 receptor
T2 sequence (P08172 whole entry): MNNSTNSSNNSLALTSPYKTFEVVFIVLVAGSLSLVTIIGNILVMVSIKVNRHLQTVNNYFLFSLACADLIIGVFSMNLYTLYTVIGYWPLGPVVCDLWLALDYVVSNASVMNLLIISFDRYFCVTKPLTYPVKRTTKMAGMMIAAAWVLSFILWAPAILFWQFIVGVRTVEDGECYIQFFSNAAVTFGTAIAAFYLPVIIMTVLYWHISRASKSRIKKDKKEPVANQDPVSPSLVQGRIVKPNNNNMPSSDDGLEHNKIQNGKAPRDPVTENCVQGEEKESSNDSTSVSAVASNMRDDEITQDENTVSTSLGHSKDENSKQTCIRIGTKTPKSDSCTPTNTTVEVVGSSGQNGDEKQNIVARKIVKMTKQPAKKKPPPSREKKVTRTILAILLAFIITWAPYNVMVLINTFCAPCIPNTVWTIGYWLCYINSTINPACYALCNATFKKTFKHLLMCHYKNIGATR
How it was run: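 Cell lines expressing M2 or M3 were used for [3H]NMS binding. Inhibition of binding by ACh was measured in the presence of fixed compound concentrations of 10, 3, 1, 0.3, 0.1 and 0 µM.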

[5] = Aqueous solubility of compound at pH 6.5; assay type: physicochemical; conditions: buffer
[6] = Ratio of fAUC in rat brain to plasma; assay type: ADME, cell-free; conditions: brain and plasma, read-out: Ratio AUC
[7] = Unbound plasma concentration in CD-1 mouse at 1 mg/kg, sc measured after 2 hrs by LC-MS/MS analysis; assay type: ADME, organism-based; conditions: in vivo
[8] = system: MDR1 (P-gp); test: Efflux ratio of permeability across basolateral to apical side over apical to basolateral side in dog MDCK-MDR1 cells; assay type: ADME, cell-based, Canis lupus familiaris
[9] = Toxicity in dog assessed as emesis at 3 mg/kg, po using spray-dried dispersion formulation; assay type: organism-based, Canis lupus familiaris; conditions: in vivo
How it was run: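 Dogs received single escalating oral doses as a spray-dried dispersion (10% drug loading with HPMCAS-M). The dispersion was suspended in 0.5 wt% methylcellulose/0.5 wt% HPMCAS in 20 mM tris buffer, pH 7.4. One dog per sex per dose was used, and clinical signs were recorded.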

[10] = Unbound plasma concentration in amphetamine-induced C57BL/6J mouse model of hyperlocomotion at 1 mg/kg, sc measured after 1 hr; assay type: ADME, organism-based; conditions: in vivo
How it was run: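 Satellite PK animals from the mouse aLMA study, N=2/dose. Dosed subcutaneously with a solution in 5/15/80 DMSO/Solutol/water. Plasma and brain were sampled at T = 1 h.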

[11] = Positive allosteric modulation of muscarinic M2/M3 receptor in Hartley guinea pig ileum assessed as increase in donepezil-induced stimulation of contraction; assay type: tissue-based; conditions: Cavia porcellus
How it was run: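 PAM mode used guinea pig ileum in a tissue bath. Contraction concentration–response curves were run in the presence of an EC20 of donepezil, with or without atropine.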

[12] = fAUC (0 to 24 hrs) in rat at 10 mg/kg, po administered for 14 days; assay type: ADME, organism-based; conditions: in vivo, 336 h, time 14 day
How it was run: (§1)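 2-week repeat oral dosing in rats, 0.5% methylcellulose formulation; N=4/sex/dose; doses 3, 10, 30 (males)/15 (females) mg/kg; unbound exposures reported per dose and sex.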

[13] = Clearance in dog at 0.1 mg/kg, iv administered as single bolus dose; assay type: ADME, organism-based, Canis lupus familiaris; conditions: in vivo
[14] = Ratio of AUC in dog brain to fAUC in dog plasma; assay type: ADME, cell-free, Canis lupus familiaris; conditions: in vivo
[15] = fCmax in rat at 30 mg/kg, po administered for 14 days; assay type: ADME, organism-based; conditions: in vivo, 336 h, time 14 day; how it was run: as §1
[16] = target: T3, Muscarinic acetylcholine receptor M5 (Homo sapiens, UniProt P08912); test: Agonist activity at human recombinant muscarinic M5 receptor stably expressed in CHO cells assessed as increase in intracellular calcium level up to 10 uM incubated for 10 mins by Fluo-8AM dye based FLIPR TETRA method; assay type: cell-based
T3 sequence (P08912 whole entry): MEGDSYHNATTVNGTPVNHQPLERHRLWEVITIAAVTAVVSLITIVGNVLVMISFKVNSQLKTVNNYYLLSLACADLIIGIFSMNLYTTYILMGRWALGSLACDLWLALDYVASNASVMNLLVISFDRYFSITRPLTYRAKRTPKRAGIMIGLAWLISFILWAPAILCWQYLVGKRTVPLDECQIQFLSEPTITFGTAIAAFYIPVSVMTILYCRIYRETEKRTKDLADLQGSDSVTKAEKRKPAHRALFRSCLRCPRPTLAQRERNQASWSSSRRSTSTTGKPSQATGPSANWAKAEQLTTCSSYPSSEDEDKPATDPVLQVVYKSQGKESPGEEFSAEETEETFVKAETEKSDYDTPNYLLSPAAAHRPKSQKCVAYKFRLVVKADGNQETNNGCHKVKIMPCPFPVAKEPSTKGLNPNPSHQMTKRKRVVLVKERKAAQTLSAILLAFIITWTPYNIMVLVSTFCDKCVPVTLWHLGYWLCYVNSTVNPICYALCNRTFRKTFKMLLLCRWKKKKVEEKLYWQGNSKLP

[17] = Toxicity in dog assessed as side-to-side head movements at 45 mg/kg, po using spray-dried dispersion formulation measured after 45 mins; assay type: organism-based, Canis lupus familiaris; conditions: in vivo, 0.75 h
[18] = fCmax in dog at 15 mg/kg, po using spray-dried dispersion formulation; assay type: ADME, organism-based, Canis lupus familiaris; conditions: in vivo
[19] = fAUC (0 to 24 hrs) in rat at 15 mg/kg, po administered for 14 days; assay type: ADME, organism-based; conditions: in vivo, 336 h, time 14 day; how it was run: as §1
[20] = Unbound brain concentration in CD-1 mouse at 1 mg/kg, sc measured after 2 hrs by LC-MS/MS analysis; assay type: ADME, organism-based; conditions: in vivo

With Cc1cnc(C(=O)N[C@H]2CCOC[C@@H]2O)cc1Cc1ccc(-c2cscn2)cc1 the fCmax [1] was 952 nM, the “Drug uptake(free)” value [2] was 52.8 nM and the Activity [3] was “Dose-dependent effect”. The Activity [4] was “Not Active”, the solubility [5] was 2.7 µg/mL (≈ 6.59 µM) and the Kp uu [6] was 0.34. For the same molecule, the “Cp(f)” value [7] was 42.1 nM, the efflux ratio [8] was 1.3 and the Activity [9] was “Toxic”. For the same molecule, the “Cp(f)” value [10] was 76.1 nM, the EC50 [11] was 0.082 µM and the fAUC [12] was 5.739 µM·h. For the same molecule, the clearance [13] was 2.73 mL/min/kg, the “Ratio AUC” value [14] was 0.6 and the fCmax [15] was 1221 nM. The Activity [16] was “Not Active”, the Activity [17] was “Toxic” and the fCmax [18] was 1050 nM. The fAUC [19] was 9.768 µM·h and the “Drug uptake(free)” value [20] was 14.3 nM.
